# Assay results as given in ChEMBL document CHEMBL3797170, “A Grand Challenge: Unbiased Phenotypic Function of Metabolites from Jaspis splendens against Parkinson's Disease” (J Nat Prod, 2016).
# Active and inactive are the calls of the source. The calls are words filed in the database; no cut-off is given here.
# What was measured:
# ONS [1] = assay: Induction of phenotypic perturbation in human ONS cells assessed as increase in mitochondrial marker at 10 uM after 24 hrs by mitotracker orange staining based assay relative to control; type: functional, cell-based
# How it was run: (§1)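 hONS patient cells (line C1 200 08 0013; 1350/well, DMEM/F12 plus 10% FBS) were given 10 μM compound in 0.6% DMSO, with DMSO as control, for 24 h at 37 °C. MitoTracker Orange CMTMRos (400 nM, 30 min) was applied live before 4% PFA fixation. Anti-α-tubulin and anti-LC3b immunofluorescence plus DAPI followed. High-content imaging used six images/well, with cell segmentation, and each feature was expressed as log2 ratio versus DMSO.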
# [2] = molecular target: Tubulin alpha (Homo sapiens) (UniProt P0DPH7+P68366+Q71U36+P68363+Q9BQE3+Q6PEY2+A6NHL2+Q9NY65); assay: Induction of phenotypic perturbation in human ONS cells assessed as increase in apha tubulin marker at 10 uM after 24 hrs by alpha tubulin staining based assay relative to control; type: functional, cell-based; how it was run: as §1
# ONS [3] = assay: Induction of phenotypic perturbation in human ONS cells assessed as increase in lysosome marker at 10 uM after 24 hrs by lysotrack red DND-99 staining based assay relative to control; type: functional, cell-based
# How it was run: (§2)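 hONS cells from Parkinson's disease patient line C1 200 08 0013, 1350 cells/well in DMEM/F12 with 10% FBS, exposed to 10 μM compound (0.6% DMSO; DMSO alone as control) for 24 h at 37 °C, 5% CO2. Live stain with LysoTracker Red DND-99 (100 nM, 1 h), then PFA fixation, anti-EEA1 immunostaining, DAPI and CellMask. Imaged at 20×, six fields/well, per-cell features given as log2 ratio to DMSO.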
# ONS [4] = assay: Induction of phenotypic perturbation in human ONS cells assessed as increase in LC3b marker at 10 uM after 24 hrs by LC3b staining based assay relative to control; type: functional, cell-based; how it was run: as §1
# ONS [5] = assay: Induction of phenotypic perturbation in human ONS cells assessed as decrease in EEA1-associated early endosomes level in at 10 uM after 24 hrs by EEA1 staining based assay relative to control; type: functional, cell-based; how it was run: as §2
# ONS [6] = assay: Induction of phenotypic perturbation in human ONS cells assessed as decrease in autophagy markers level in at 10 uM after 24 hrs relative to control; type: functional, cell-based
# How it was run: (§3)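 Patient-derived hONS cells (Parkinson's line C1 200 08 0013), 1350 cells/well in DMEM/F12 + 10% FBS, exposed to 10 μM compound (0.6% DMSO final; DMSO 0.6% as negative control) for 24 h at 37 °C, 5% CO2. Plate 1: MitoTracker Orange 400 nM, fixed, anti-α-tubulin and anti-LC3b. Plate 2: LysoTracker Red 100 nM, anti-EEA1, CellMask. DAPI on all cells.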
# [7] = Cytotoxicity against human ONS cells derived from parkinsons disease patients assessed as alteration of nuclear parameters at 10 uM; type: cell-based; how it was run: as §3
# [8] = Cytotoxicity against human ONS cells derived from parkinsons disease patients assessed as alteration of cellular parameters at 10 uM; type: cell-based; how it was run: as §3
# ONS [9] = assay: Induction of phenotypic perturbation in human ONS cells assessed as increase in EEA1-associated early endosomes level in at 10 uM after 24 hrs by EEA1 staining based assay relative to control; type: functional, cell-based
# ONS [10] = assay: Induction of phenotypic perturbation in human ONS cells assessed as decrease in lysosome marker at 10 uM after 24 hrs by lysotrack red DND-99 staining based assay relative to control; type: functional, cell-based
SMILES,Activity (ONS [1]),Activity [2],Activity (ONS [3]),Activity (ONS [4]),Activity (ONS [5]),Activity (ONS [6]),also measured
N#Cc1cn([C@@H]2O[C@H](CO)[C@@H](O)[C@H]2O)c2nc[nH]c(=O)c12,Active,Active,Active,Active,Active,–,–
O=C(NC(=O)c1c[nH]c2cc(Br)ccc12)c1c[nH]c2cc(Br)ccc12,Active,Active,Active,Active,Active,–,–
N#Cc1cn([C@@H]2O[C@H](CO)[C@@H](O)[C@H]2O)c2ncnc(N)c12,–,–,–,–,Active,Active,–
N#Cc1c[nH]c2ncnc(N)c12,–,–,–,–,Active,–,–
N=C(N)c1c[nH]c2cc(Br)ccc12,Active,Active,Active,Active,Active,–,–
CSc1c(CC(=O)O)[n+](C)cn1C,Active,Active,Active,Active,Active,–,–
C/C(=C\[C@H](C)C[C@H](C)O)C[C@H](C)C(=O)N[C@@H](C)C(=O)N(C)[C@H](Cc1c(Br)[nH]c2ccccc12)C(=O)N[C@H](CC(=O)O)c1ccc(O)cc1 [JASPLAKINOLIDE Z1],Active,Active,Active,Active,Active,–,Activity [7]: Toxic; Activity [8]: Toxic
Cc1cn([C@H]2C[C@H](O)[C@@H](CO)O2)c(=O)[nH]c1=O,–,–,–,–,Active,Active,–
CNc1nc2nccnc2c(=O)n1C,Active,Active,Active,Active,Active,–,–
NC(=O)c1c[nH]c2ncnc(N)c12,–,–,–,–,Active,–,–
COC(=O)c1c[nH]c2cc(Br)ccc12,–,–,–,–,Active,–,–
NC(=O)c1c[nH]c2cc(Br)ccc12,Active,Active,Active,Active,Active,Active,–
C[C@@H]1NC(=O)[C@@H](C)C/C=C/[C@H](C)C[C@H](C)OC(=O)C[C@H](c2ccc(O)cc2)NC(=O)[C@@H](Cc2c(Br)[nH]c3ccccc23)N(C)C1=O,–,–,–,–,–,–,Activity [7]: Toxic; Activity [8]: Toxic
COC(=O)c1c[nH]c2ncnc(N)c12,–,–,–,–,Active,–,–
COc1cc2c3c(c(=O)oc2cc1O)NCCS3(=O)=O,–,–,–,–,–,–,Activity (ONS [9]): Active; Activity (ONS [10]): Active
Nc1nc2c(ncn2[C@@H]2O[C@H](CO)[C@@H](O)[C@H]2O)c(=O)[nH]1,–,–,–,–,Active,Active,–
Nc1ncc2ncn([C@@H]3O[C@H](CO)[C@@H](O)[C@H]3O)c2n1,–,–,–,–,Active,Active,–
C=C1C[C@H](C)C(=O)N[C@@H](C)C(=O)N(C)[C@H](Cc2c(Br)[nH]c3ccccc23)C(=O)N[C@@H](c2ccc(O)cc2)CC(=O)O[C@@H](C)C[C@@H](C)C1=O [JASPLAKINOLIDE B],–,–,–,–,–,–,Activity [7]: Toxic; Activity [8]: Toxic
NCCc1c[nH]c2cc(Br)ccc12,–,–,–,–,Active,Active,–
C/C1=C\[C@H](C)C[C@H](C)OC(=O)C[C@H](c2ccc(O)cc2)NC(=O)[C@@H](Cc2c(Br)[nH]c3ccccc23)N(C)C(=O)[C@H](C)NC(=O)[C@@H](C)C1 [JASPAMIDE],–,–,–,–,–,–,Activity [7]: Toxic; Activity [8]: Toxic
C/C1=C\[C@H](C)C[C@H](C)OC(=O)C[C@H](c2ccc(O)c(Br)c2)NC(=O)[C@@H](Cc2c(Br)[nH]c3ccccc23)N(C)C(=O)[C@H](C)NC(=O)[C@@H](C)C1 [PIPESTELIDE A],–,–,–,–,–,–,Activity [7]: Toxic; Activity [8]: Toxic
NC(=O)c1cn([C@@H]2O[C@H](CO)[C@@H](O)[C@H]2O)c2ncnc(N)c12,–,–,–,–,Active,Active,–
COC(=O)c1cn([C@@H]2O[C@H](CO)[C@@H](O)[C@H]2O)c2ncnc(N)c12,–,–,–,–,Active,–,–
